Assay results collected from several papers.
Lines come from different studies, so protocols differ.
Target: Vascular endothelial growth factor receptor 1 (FLT1, Homo sapiens, UniProt P17948)
One construct used (P17948 827-1158, limits assumed): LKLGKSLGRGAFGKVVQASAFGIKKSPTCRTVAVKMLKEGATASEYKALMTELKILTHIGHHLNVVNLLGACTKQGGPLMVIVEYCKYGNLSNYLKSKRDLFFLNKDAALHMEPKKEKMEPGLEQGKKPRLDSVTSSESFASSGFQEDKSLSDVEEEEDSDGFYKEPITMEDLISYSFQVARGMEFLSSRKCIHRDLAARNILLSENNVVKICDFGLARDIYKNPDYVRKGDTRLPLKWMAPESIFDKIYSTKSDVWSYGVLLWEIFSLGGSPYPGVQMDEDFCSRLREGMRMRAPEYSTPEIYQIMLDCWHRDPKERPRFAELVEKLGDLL

| Structure (SMILES) | observed | mode | method | quantity | result |
| --- | --- | --- | --- | --- | --- |
| CC(C)(C)n1nc(-c2ccc3nc(OC4CC4)ccc3c2)c(C(N)=O)c1N | cell-free assay | – | – | IC50 | 8380 nM |
| COc1ccc2c(Oc3ccc4c(C(=O)Nc5ccccc5N)cccc4c3)ccnc2c1 | enzyme activity | inhibitor | – | IC50 | 8 nM |
| CNC(=O)c1cc2c(Oc3ccc(NC(=O)C4(C(=O)Nc5ccc(F)cc5)CC4)cc3)ccnc2cc1OC | enzyme activity | inhibitor | radiometric | IC50 | 13 nM |
| CC(C)(C)n1nc(-c2cnc3cc(OC4CC4)ccc3c2)c(C(N)=O)c1N | cell-free assay | – | – | IC50 | > 10000 nM |
| Cc1ccc(C(=O)Nc2ccc(Oc3cc4cnn(C)c4cc3-c3cn[nH]c3)c(F)c2)c(=O)n1-c1ccc(F)cc1 | enzyme activity in cells | inhibitor | – | IC50 | > 1000 nM |
| Cc1cnc(-c2ccc(-c3ccc(NC(=O)Nc4c(F)cc(F)cc4F)cc3F)c3c2C(=O)NC3)[nH]1 | binding | – | competition with immobilised ligand | Kd | 13 nM |
| Cc1ccc(NC(=O)c2ccc(C)c(C(F)(F)F)c2)cc1C#Cc1nn(C2CCC(O)CC2)c2ncnc(N)c12 (centres unmarked) | enzyme activity | inhibitor | radiometric | IC50 | 15 nM |
| C=CC(=O)Nc1cccc(CN2C(=O)N(c3c(Cl)c(OC)cc(OC)c3Cl)Cc3cnc(NCCCCN(CC)CC)nc32)c1 | binding | – | competition with immobilised ligand | Kd | 32 nM |
